We go through one compound from ChEMBL document CHEMBL5661970 (Cancer Res, 2006).

The target in series [1] is Mitogen-activated protein kinase 1 (Homo sapiens, UniProt P28482). In words: Inhibition of ERK2 phosphorylation in VEGF-stimulated serum-starved human HUVEC cells by immunoblotting analysis. In kind it is cell-based. Put shortly:
(§1)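 HUVECs serum-starved, treated with inhibitor (DMSO stock diluted in medium), then stimulated with VEGF. Lysates run on SDS-PAGE and immunoblotted with anti-phospho-p44/42 MAPK antibody. Four independent experiments.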

For another series, the system named is ZR-75-1. The series can be described thus: Antitumor activity against human ZR-75-1 cells xenografted in gamma-irradiation induced RH-rnu/rnu athymic rat assessed as tumor growth inhibition at 0.2 mg/kg, po administered once daily for 2 weeks and measured on day 14 relative to control. In kind it is functional. The settings on record: ZR-75-1, light or radiation study, 336 h, read-out: TGI. Background: In xenograft studies the graft and the host belong to different species.

A short description of series [2]: Cmax in F344/N JcL-rnu athymic rat at 5 mg/kg, po measured upto 72 hrs by HPLC-MS/MS analysis. In kind it is ADME, organism-based. As to conditions: in vivo. Put shortly:
(§2)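 Female F344/N JcL-rnu rats, four per group, single p.o. dose suspended in 0.5% methyl cellulose. Tail-vein blood sampled at set times to 72 h. Serum spiked with internal standard, deproteinated with acetonitrile, analysed by HPLC-MS/MS. Parameters derived by noncompartmental analysis.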

A short description of series [3]: Half life in F344/N JcL-rnu athymic rat at 0.2 mg/kg, po measured upto 72 hrs by HPLC-MS/MS analysis. The format is ADME, organism-based. As to conditions: in vivo. The procedure, abridged:
as §2

Series [4] has as its target T1, Mitogen-activated protein kinase 3 (Homo sapiens, UniProt P27361). In words: Inhibition of ERK1 phosphorylation in VEGF-stimulated serum-starved human HUVEC cells by immunoblotting analysis. The format is cell-based. The procedure, abridged:
as §1
(In general: Immunoblotting shows a protein as a band on a membrane.)

Series [5] is described as follows: Apparent oral volume of distribution in F344/N JcL-rnu athymic rat at 1 mg/kg, po measured upto 72 hrs by HPLC-MS/MS analysis. As to conditions: in vivo. The format is ADME, organism-based. The procedure, abridged:
as §2

For series [6], the target named is T1, Mitogen-activated protein kinase 3. The series can be described thus: Inhibition of ERK1 phosphorylation in bFGF-stimulated serum-starved human HUVEC cells by immunoblotting analysis. In kind it is cell-based.
A short description of series [7]: Apparent oral clearance in F344/N JcL-rnu athymic rat at 0.04 mg/kg, po measured upto 72 hrs by HPLC-MS/MS analysis. The settings on record: in vivo. In kind it is ADME, organism-based. Put shortly:
as §2

Series [8] concerns Calu-6. In words: Antitumor activity against human Calu-6 cells xenografted in RH-rnu/rnu athymic rat assessed as decrease in capillary permeability in tumor at 1 mg/kg, po measured on day 2 by DCE-MRI analysis relative to control. Also on record: scale not given: the % may be the effect or the level left.
Series [9] can be described thus: AUC (0-infinity) in F344/N JcL-rnu athymic rat at 5 mg/kg, po measured upto 72 hrs by HPLC-MS/MS analysis. In kind it is ADME, organism-based. As to conditions: in vivo. The procedure, abridged: (§3)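 Female athymic rats, four per group, given a single oral dose suspended in 0.5% methyl cellulose in water. Tail-vein blood was drawn at set times up to 72 h. Serum was spiked with internal standard, deproteinated with acetonitrile and analysed by HPLC-MS/MS. AUCinf came from noncompartmental analysis.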

The next series relates to LoVo. The series can be described thus: Antitumor activity against human LoVo cells xenografted in gamma-irradiation induced RH-rnu/rnu athymic rat assessed as tumor growth inhibition at 1.0 mg/kg, po administered once daily for 2 weeks and measured on day 14 relative to control. As to conditions: light or radiation study, 336 h, read-out: TGI. In kind it is functional. The procedure, abridged:
(§4)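 Rats were γ-irradiated with 7 Gy whole body, and 24 h later received s.c. tumor cells. Fragments (20-30 mg) from ~1,500 mm3 tumors were then implanted s.c. into irradiated athymic rats. Oral dosing at 0.2 or 1 mg/kg or vehicle ran once daily for 2 weeks from day 0. Tumors were measured with calipers twice weekly (length×width²×0.5). TGI% was taken versus vehicle on day 14 (BxPC-3: day 13), with an unpaired t test on RTV.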

The subject of the next series is HUVEC. The series can be described thus: Inhibition of cell migration in VEGF-induced serum-starved human HUVEC cells at 1 nmol/L incubated for 22 hrs by calcein AM staining based fluorescence plate reader analysis relative to control. In kind it is functional. The procedure, abridged:
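HUVECs starved 5 h in EBM-2 with 0.1% BSA, placed in upper chamber of microchamber plate; lower chamber held 10 ng/mL VEGF, 0.1% FBS, 0.1% BSA. Compound in both chambers. After 22 h, migrated cells stained with 4 μg/mL calcein AM, read at 485/530 nm; 100%/0% set with/without VEGF in 0.1% DMSO; n = 10.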

The nature of series [10]: Half life in F344/N JcL-rnu athymic rat at 0.04 mg/kg, po measured upto 72 hrs by HPLC-MS/MS analysis. In kind it is ADME, organism-based. As to conditions: in vivo. The procedure, abridged:
as §2

Series [11] can be described thus: Antitumor activity against human CGL-9 cells xenografted in gamma-irradiation induced RH-rnu/rnu athymic rat assessed as tumor growth inhibition at 1.0 mg/kg, po administered once daily for 2 weeks and measured on day 14 relative to control. The format is functional. The settings on record: CGL-9, light or radiation study, 336 h, read-out: TGI. Put shortly: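 Human tumor cells inoculated s.c. in right flank of athymic rats 24 h after whole-body γ-irradiation (7 Gy, Co60); established ~1,500 mm3 tumors excised and 20-30 mg fragments implanted s.c. in irradiated rats. Oral dosing in 0.5% methyl cellulose vehicle from randomization (day 0). Tumor volume measured twice weekly by calipers, (length × width²) × 0.5; TGI% versus vehicle on day 14.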

For series [12], the system named is Calu-6. The series can be described thus: Antitumor activity against human Calu-6 cells xenografted in RH-rnu/rnu athymic rat assessed as decrease in capillary permeability in tumor at 0.2 mg/kg, po measured on day 13 by DCE-MRI analysis relative to control. In kind it is functional. Further details: scale not given: the % may be the effect or the level left.

Series [13] in a line: Tmax in F344/N JcL-rnu athymic rat at 0.2 mg/kg, po measured upto 72 hrs by HPLC-MS/MS analysis. The format is ADME, organism-based. As to conditions: in vivo. Put shortly: as §2
The test system of series [14] is Calu-6. In words: Antitumor activity against human Calu-6 cells xenografted in RH-rnu/rnu athymic rat assessed as tumor growth inhibition at 1.0 mg/kg, po administered […] by DCE-MRI analysis. In kind it is functional, organism-based. The procedure, abridged:
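Calu-6 tumor-bearing athymic rats were randomized at 274-287 mm3 and dosed orally at 0.2 or 1.0 mg/kg or vehicle once daily on days 0-13. Tumor growth was followed by T2-weighted MRI at 1.5 T through day 21.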

For a further series, the system named is BXPC-3. In words: Antitumor activity against human BXPC-3 cells xenografted in gamma-irradiation induced RH-rnu/rnu athymic rat assessed as tumor growth inhibition at 0.2 mg/kg, po administered once daily for 2 weeks and measured on day 13 relative to control. In kind it is functional. As to conditions: BXPC-3, light or radiation study, 336 h, read-out: TGI. Put shortly:
as §4

Series [15] in a line: AUC (0-infinity) in F344/N JcL-rnu athymic rat at 0.2 mg/kg, po measured upto 72 hrs by HPLC-MS/MS analysis. The format is ADME, organism-based. The settings on record: in vivo. The procedure, abridged:
as §3

The next series has as its system MDA-MB-231. The series can be described thus: Antitumor activity against human MDA-MB-231 cells xenografted in gamma-irradiation induced RH-rnu/rnu athymic rat assessed as tumor growth inhibition at 0.2 mg/kg, po administered once daily for 2 weeks and measured on day 14 relative to control. In kind it is functional. The settings on record: MDA-MB-231, light or radiation study, 336 h, read-out: TGI. Put shortly: as §4

Series [16] relates to Calu-6. In words: Antitumor activity against human Calu-6 cells xenografted in RH-rnu/rnu athymic rat assessed as tumor growth inhibition at 0.2 mg/kg, po administered once daily for 6 to 21 days by DCE-MRI analysis. As to conditions: time 6-21 day.
Series [17] in a line: Apparent oral volume of distribution in F344/N JcL-rnu athymic rat at 0.2 mg/kg, po measured upto 72 hrs by HPLC-MS/MS analysis. The format is ADME, organism-based. The settings on record: in vivo. Put shortly:
as §2

Active and inactive are the calls of the source. Some results are limits rather than exact numbers.

T1 sequence (P27361 whole entry): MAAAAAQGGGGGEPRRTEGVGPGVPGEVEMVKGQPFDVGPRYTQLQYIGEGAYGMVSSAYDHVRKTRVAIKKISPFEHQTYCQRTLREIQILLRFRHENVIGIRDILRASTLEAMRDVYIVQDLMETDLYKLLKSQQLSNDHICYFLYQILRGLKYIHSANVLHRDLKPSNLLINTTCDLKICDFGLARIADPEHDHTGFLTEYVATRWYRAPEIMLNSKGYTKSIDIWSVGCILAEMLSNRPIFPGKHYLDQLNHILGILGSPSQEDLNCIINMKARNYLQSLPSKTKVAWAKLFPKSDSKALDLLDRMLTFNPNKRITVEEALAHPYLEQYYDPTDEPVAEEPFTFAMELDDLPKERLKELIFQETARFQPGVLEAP
Chain of Mitogen-activated protein kinase 1 (P28482 whole entry): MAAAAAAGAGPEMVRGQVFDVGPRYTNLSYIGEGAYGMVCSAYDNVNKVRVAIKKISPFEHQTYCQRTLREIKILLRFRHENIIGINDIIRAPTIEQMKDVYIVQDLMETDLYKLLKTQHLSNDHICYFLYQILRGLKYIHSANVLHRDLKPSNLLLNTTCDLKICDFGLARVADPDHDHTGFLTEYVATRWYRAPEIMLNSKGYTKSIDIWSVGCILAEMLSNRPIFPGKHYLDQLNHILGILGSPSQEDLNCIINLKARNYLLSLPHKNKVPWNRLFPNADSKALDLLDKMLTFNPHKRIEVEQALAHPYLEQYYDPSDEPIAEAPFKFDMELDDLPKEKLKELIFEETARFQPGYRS

What is called IC50 is the concentration that inhibits the measured activity by half. The Cmax is the maximum level reached in the sampled fluid or tissue. As usually defined, the half-life is the time needed for the level to fall by half in the phase considered. One may read the Vd/F as the apparent distribution volume after extravascular dosing. One may read the inhibition as the share of the control response that was lost under treatment. Usually CL/F stands for clearance divided by bioavailability, as obtained after extravascular dosing. One may read the AUC(0-inf) as total exposure, with the tail of the curve extrapolated. One may read the Tmax as the time from dosing to the highest level. For the compound `COc1cc2nccc(Oc3ccc(NC(=O)Nc4cc(C)on4)c(Cl)c3)c2cc1OC` [TIVOZANIB], the figures for the IC50 in series [1] and in [4] were 0.18 nM and 0.13 nM, respectively. The inhibition in vivo at 0.2 mg/kg in the series on ZR-75-1 is 77.2%; in the series with BXPC-3, 60.7%; in the series on MDA-MB-231, 77%. Besides, in series [2], the Cmax was found to be 2.82 µg/mL. For the same compound, the half-life in [3] was 7.78 h; in [10] it was 9.25 h. In addition, the Vd/F in [5] was 1.54 L/kg; in [17], 1.4 L/kg. For the same compound, the inhibition result in series [6] is “inactive”. Also, in [7], the CL/F is 0.122 L/h/kg. Moreover, the figures for the Activity in the series on Calu-6 [8] and in the series on Calu-6 [12] were 55% and 45%, respectively. Also, the AUC(0-inf) in [9] stood at 44.5 µg·h/mL; in series [15] it was 1.64 µg·h/mL. In addition, the inhibition in vivo at 1 mg/kg in the series on LoVo was above 100%; in series [11] it was 96.2%. Besides, the inhibition at 0.001 µM with HUVEC was around 40%. Besides, the Tmax in [13] amounted to 2.63 h. For the same compound, the outcome in the series with Calu-6 [14] and with Calu-6 [16] was Active.
